Molecules are shown by their SMILES. Activity calls are given as the source filed them.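 The calls were made as follows, unless noted: active = a full or partial loss of lipid-probe fluorescence in the fish gall bladder, intestine or both, judged by eye; inactive = no fluorescence loss, or compound toxic to the fish.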

These results are taken from PubChem BioAssay.

Assay [1] can be described thus: inhibitors of TNFa-induced NFkB p65 translocation, primary screen, imaging, HUVEC, MLSMR starter and 10KST1 sets (AID 438;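 active = inhibition above 20% together with a positive visual image hit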;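 also: compound added about 3h40 before a 20 min TNFalpha stimulation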;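 as to inhibition: signal is the nuclear over cytoplasmic p65 intensity ratio per well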). Conditions: HUVEC TNFa-induced p65 nuclear translocation; cell count: measured here: nuclei count (cytotoxicity indicator), at 2.08 µM; inhibition: at 2 µM, stronger effect = higher value, 0% TNFa-plus-vehicle, 100% no-TNFa wells.
Assay [2] is described as follows: endothelial E-selectin expression blockers – imaging, HUVEC, immunofluorescence, MLSMR starter and 10KST1 sets, primary screen (AID 487;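 active = visually confirmed hit in the image check and inhibition above 20%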;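 as to inhibition: signal is fraction of cell area covered by stained E-selectin grains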;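 as to nuclei count: 100% = median nuclei count of all wells on the same plate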). Conditions: HUVEC TNFalpha-induced E-selectin immunofluorescence imaging, at 2 µM; inhibition: stronger effect = higher value; nuclei count: measured here: cell number, toxicity.
A short description of assay [3]: Primary imaging screen for DUSP6 inhibitors that restore phospho-Erk in transfected HeLa cells, chemical complementation (AID 609;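 active = compounds giving at least 50% inhibition in the cell-based MKP-3 phosphatase rescue imaging test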;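 as to inhibition: phospho-Erk level distribution per well compared with pooled transfected vehicle control wells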). Conditions: HeLa MKP-3 transfected, phospho-Erk imaging KS statistic, at 10 µM, cells stimulated with TPA for 15 min.
For assay [4], the target named is Dual specificity protein phosphatase 6 (Homo sapiens) (UniProt Q16828). The assay is described as above. The settings on record: HeLa MKP-3 transfected, phospho-Erk imaging KS statistic; at 10 µM; stronger effect = higher value; cells stimulated with TPA for 15 min.
Sequence of Dual specificity protein phosphatase 6 (Homo sapiens) (Q16828 whole entry, looked up): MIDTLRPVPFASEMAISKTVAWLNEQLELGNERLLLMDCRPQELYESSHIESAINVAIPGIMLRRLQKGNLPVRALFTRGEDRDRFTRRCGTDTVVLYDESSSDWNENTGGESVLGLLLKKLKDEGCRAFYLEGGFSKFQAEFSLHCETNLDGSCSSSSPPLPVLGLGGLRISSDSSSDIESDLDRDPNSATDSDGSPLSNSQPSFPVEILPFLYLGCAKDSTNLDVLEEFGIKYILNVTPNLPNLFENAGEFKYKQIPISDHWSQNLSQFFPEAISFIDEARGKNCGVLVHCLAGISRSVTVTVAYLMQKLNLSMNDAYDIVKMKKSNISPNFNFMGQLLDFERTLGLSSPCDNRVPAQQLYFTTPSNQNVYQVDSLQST
Assay [5] deals with Voltage-gated potassium channel subunit beta-2 (Rattus norvegicus) (UniProt P62483). The experiment in a line: inhibitors of rat Kvbeta2 reductase activity – biochemical, NADPH fluorescence, primary screen (AID 622;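 active = fluorescence slope higher than the sample average by over 3 SD, cut at about -0.22 in these data, passing the limit was not always enough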;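 also: slope of raw intensity against log time taken from 70 to 1610 s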). The settings on record: recombinant KvBeta, 4-cyanobenzaldehyde reduction, at 10 µM, stronger effect = higher value.
Sequence of Voltage-gated potassium channel subunit beta-2 (Rattus norvegicus) (P62483 whole entry, looked up): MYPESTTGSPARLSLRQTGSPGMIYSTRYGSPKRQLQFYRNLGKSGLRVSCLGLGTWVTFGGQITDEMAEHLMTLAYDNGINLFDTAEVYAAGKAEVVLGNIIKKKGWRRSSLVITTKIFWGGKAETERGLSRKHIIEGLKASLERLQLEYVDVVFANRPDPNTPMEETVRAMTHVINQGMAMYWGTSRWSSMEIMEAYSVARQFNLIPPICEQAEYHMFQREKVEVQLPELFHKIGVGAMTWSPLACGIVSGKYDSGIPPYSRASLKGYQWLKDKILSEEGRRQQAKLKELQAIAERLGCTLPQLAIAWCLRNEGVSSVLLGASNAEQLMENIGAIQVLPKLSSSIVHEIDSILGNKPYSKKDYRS
The target is the same in assay [6]. The experiment in a line: enhancers of rat Kvbeta2 NADPH turnover – biochemical, NADPH fluorescence, primary screen (AID 623;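 active = NADPH fluorescence slope more negative than the mean of all samples by about 3 SD, 99.7% confidence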;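 also: fluorescence intensity change per second fitted from 20 to 320 s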). The settings on record: Recombinant KvBeta, NADPH fluorescence decrease slope, 10 min; at 10 µM; stronger effect = lower value.
The target in assay [7] is Alpha-2C adrenergic receptor (Homo sapiens) (UniProt P18825). The experiment in a line: compounds altering alpha2C-coupled GIRK flux – cell-based, HEK293 alpha2C/GIRK1/2, thallium flux, primary screen (AID 624;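 active = fluorescence slope after compound addition differing from the mean of all screened samples at 99.7% confidence, in either direction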;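 also: slope of fluorescence ratio to pre-addition baseline per second over 15 to 24 s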). The settings on record: thallium flux BTC fluorescence, at 10 µM, actives lie on both sides.
Sequence of Alpha-2C adrenergic receptor (Homo sapiens) (P18825 whole entry, looked up): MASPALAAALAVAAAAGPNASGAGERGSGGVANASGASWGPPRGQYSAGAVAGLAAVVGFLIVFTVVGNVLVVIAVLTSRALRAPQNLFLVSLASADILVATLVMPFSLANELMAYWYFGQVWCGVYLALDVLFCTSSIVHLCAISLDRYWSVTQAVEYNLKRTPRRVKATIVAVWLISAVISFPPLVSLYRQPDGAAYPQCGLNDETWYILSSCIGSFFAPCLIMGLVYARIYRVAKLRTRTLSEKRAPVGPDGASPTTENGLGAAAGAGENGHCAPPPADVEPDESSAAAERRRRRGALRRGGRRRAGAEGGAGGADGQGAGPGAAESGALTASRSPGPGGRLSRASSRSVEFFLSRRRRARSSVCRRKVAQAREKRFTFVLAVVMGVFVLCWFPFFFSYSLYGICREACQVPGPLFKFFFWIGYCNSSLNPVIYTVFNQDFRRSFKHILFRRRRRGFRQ
A short description of assay [8]: inhibitors of larval lipid processing in zebrafish, primary screen, whole organism, PED6 fluorescence, gall bladder and intestine (AID 686).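 Also: larvae 5 to 7 days old with five fish per well; signal comes from phospholipase A2 cleavage of quenched PED6 carried via bile; overnight exposure to compound and PED6 before scoring.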 The settings on record: Zebrafish larvae PED6 lipid processing, fluorescence scoring; screened at 20 µM (by protocol). Put shortly:
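System: live zebrafish larvae aged 5-7 days, whole organism; measure: graded gall bladder and intestinal fluorescence inhibition per well; incubation: overnight exposure; reagent: ingested quenched lipid PED6 at 100 nM; signal: By-eye fluorescence microscopy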

Assay [9] is described as follows: loss of swimming-algae plug formation – whole organism, Chlamydomonas reinhardtii, WT vs cilia-less mutant, absorbance, 96-well, primary screen (AID 463189;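 active = inhibition at or above 50% relative to wild type and mutant plate controls; inactive = inhibition below 50%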;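 also: 0% = wild type cc124 cells in DMSO and 100% = ciliumless bld1 mutant cells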). Conditions: Chlamydomonas reinhardtii gravitaxis, OD600 absorbance, 2 days; at 10 µM; stronger effect = higher value.
[10] abbreviates: measured here: cell density z-score.
Setting [11] is: measured here: nuclear c-Myc green intensity z-score.
Setting [12] is: measured here: nuclear pErk red intensity z-score, stronger effect = higher value.

In the case of `CCOC(=O)C(NC=O)(NC(C)(C)C)C(=O)OCC`, in assay [1], the cell count amounted to 520. Besides, the inhibition (as a rule, the change of the read-out against control, counted positive when it falls) in assay [1] was -16.1% (inactive); in [2], -227% (inactive); in assay [4], -8.95% (inactive); in assay [9] it was -1.22% (inactive). The molecule further showed a nuclei count in assay [2] of 188%. Also, the z-score in [3] (setting [10]) was -0.692; in assay [3] (setting [11]), 0.27; in [3] (setting [12]), 0.909. Also, the fluorescence slope in [5] was -0.493 (inactive). The NADPH fluorescence slope in [6] was -5.5e-05 (inactive). For the same molecule, in assay [7], the slope was 0.00503 (inactive). The molecule was called inactive in assay [8].
For the molecule `O=C(c1ccco1)N1CCN(CCOCCOc2cccc3ccccc23)CC1`, the cell count in assay [1] is 473. Moreover, the inhibition is -5.4% (inactive) in assay [1], -81.6% (inactive) in assay [2], -2.07% (inactive) in [4] and 16.4% (inactive) in assay [9]. The nuclei count in assay [2] came to 121%. Moreover, the z-score in [3] (setting [10]) was -1.67; in [3] (setting [11]), -0.183; in assay [3] (setting [12]), 1.98. In addition, in assay [5], the fluorescence slope is -0.504 (inactive). Moreover, in assay [6], the NADPH fluorescence slope was -0.000107 (inactive). Moreover, in assay [7], the slope is 0.00477 (inactive). In assay [8], the molecule was classed as inactive.
`COc1ccccc1OCC(=O)Nc1ccc(S(=O)(=O)Nc2cc(C)nc(C)n2)cc1`: the cell count in assay [1] was 571. Further, the inhibition in [1] was -6.6% (inactive); in [2] it was 3% (inactive); in assay [4], 4.25% (inactive); in [9] it was -4.91% (inactive). The same molecule showed a nuclei count in [2] of 159%. The values for the z-score in assay [3] (setting [10]), in assay [3] (setting [11]) and in assay [3] (setting [12]) were 0.333, 1.18 and -0.662, respectively. Also, the fluorescence slope in assay [5] was -0.303 (inactive). Moreover, the NADPH fluorescence slope in [6] was 1.9e-05 (inactive). Also, in [7], the slope is 0.0043 (inactive). Besides, the molecule was classed as inactive in [8].
On to `CC(C)NC(=O)N1CCOCCOCCN(C(=O)NC(C)C)CCOCCOCC1`, for which the cell count in assay [1] came to 513. Further, the inhibition was -16.8% (inactive) in assay [1], -142% (inactive) in assay [2], 13.9% (inactive) in assay [4] and 11.9% (inactive) in assay [9]. The molecule also returned a nuclei count in assay [2] of 144%. Also, the z-score in assay [3] (setting [10]) was 2.53; in assay [3] (setting [11]), -2.34; in [3] (setting [12]), -0.54. For the same molecule, the fluorescence slope in assay [5] is -0.538 (inactive). Besides, the NADPH fluorescence slope in assay [6] was -6.1e-05 (inactive). Also, the slope in [7] was 0.00725 (inactive). Moreover, in assay [8], the call was inactive.
As for `Cc1cccc(OCC(=O)N2CCC(N3CCOCC3)CC2)c1`, the cell count in assay [1] worked out at 356. The inhibition was -12.6% (inactive) in [1], -156% (inactive) in assay [2], 17% (inactive) in assay [4] and 11.3% (inactive) in [9]. The nuclei count in assay [2] came to 149%. Besides, the z-score was 2.22 in assay [3] (setting [10]), -1.72 in assay [3] (setting [11]) and 0.299 in assay [3] (setting [12]). Also, the fluorescence slope in assay [5] was -0.406 (inactive). Besides, in assay [6], the NADPH fluorescence slope is -4.5e-05 (inactive). In addition, in [7], the slope was 0.00455 (inactive). Moreover, in [8], the result was inactive.
`CC1(C)CC(=O)C(CCCN2C(=O)c3ccccc3C2=O)C(=O)C1`: in assay [1], the cell count was found to be 527. Further, the inhibition in assay [1] is 0.1% (inactive); in assay [2] it was 10.1% (inactive); in assay [4], -5.26% (inactive); in assay [9], 18% (inactive). Also, in [2], the nuclei count amounted to 93.2%. Besides, the z-score in assay [3] (setting [10]) is -0.253; in [3] (setting [11]), 0.312; in assay [3] (setting [12]), -1.11. Further, the fluorescence slope in [5] is -0.379 (inactive). Besides, the NADPH fluorescence slope in assay [6] is -1.5e-05 (inactive). Also, in assay [7], the slope is 0.00431 (inactive). Further, the molecule was classed as inactive in assay [8].
As to `COc1cc(C2C(C#N)=C(N)Oc3cc(C)n(CCc4ccccc4)c(=O)c32)cc2c1OCO2` (stereo unspecified), the cell count in assay [1] was 331. Moreover, the inhibition is -2.4% (inactive) in [1], -42.5% (inactive) in assay [2], 11.4% (inactive) in assay [4] and 11.9% (inactive) in assay [9]. Besides, the nuclei count in assay [2] worked out at 165%. Besides, the z-score was -0.617 in [3] (setting [10]), 1.54 in [3] (setting [11]) and 1.26 in assay [3] (setting [12]). For the same molecule, the fluorescence slope in assay [5] is -0.433 (inactive). Further, the NADPH fluorescence slope in [6] is -0.000158 (inactive). Also, the slope in assay [7] is 0.00471 (inactive). For the same molecule, the result in assay [8] was inactive.
In the case of `O=C(O)c1ccc(OCCn2ccnc2)cc1`, the cell count in assay [1] amounted to 490. Moreover, the inhibition in [1] is -6.5% (inactive); in assay [2], -141% (inactive); in assay [4], 26.5% (inactive); in [9] it was 0.065% (inactive). This molecule also showed a nuclei count in assay [2] of 185%. Moreover, the figures for the z-score in assay [3] (setting [10]), in assay [3] (setting [11]) and in [3] (setting [12]) were -0.78, -1.02 and 1.25, respectively. Also, the fluorescence slope in [5] was -0.473 (inactive). In addition, in assay [6], the NADPH fluorescence slope is -0.000213 (inactive). Also, the slope in assay [7] is 0.00534 (inactive). In [8], the outcome was inactive.
As to `COc1ccc(/C(O)=C2/C(=O)C(=O)N(CCCN(C)C)C2c2ccccc2)cc1OC` (stereo unspecified), the cell count in assay [1] came to 346. The inhibition in assay [1] was -14.7% (inactive); in assay [2] it was -317% (inactive); in [4], 9.39% (inactive); in assay [9], -0.889% (inactive). This molecule showed a nuclei count in assay [2] of 131%. Further, the z-score was -0.204 in assay [3] (setting [10]), -0.251 in assay [3] (setting [11]) and 0.0495 in assay [3] (setting [12]). The fluorescence slope in assay [5] is -0.386 (inactive). Also, the NADPH fluorescence slope in assay [6] is -3.5e-05 (inactive). Also, the slope in [7] is 0.00558 (inactive). Besides, the molecule was classed as inactive in [8].
Take `O=C1C(=O)N(CCN2CCOCC2)C(c2ccccn2)/C1=C(/O)c1ccc(F)cc1` (stereo unspecified): the cell count in [1] amounted to 368. The inhibition in assay [1] is -5.8% (inactive); in assay [2], -3.3% (inactive); in [4] it was 3.66% (inactive); in assay [9] it was 38.7% (inactive). The same molecule registered a nuclei count in assay [2] of 124%. Moreover, the figures for the z-score in assay [3] (setting [10]), in assay [3] (setting [11]) and in [3] (setting [12]) were -0.169, 0.443 and -0.876, respectively. Besides, the fluorescence slope in assay [5] is -0.392 (inactive). Further, the NADPH fluorescence slope in assay [6] was -5.6e-05 (inactive). The slope in assay [7] is 0.00569 (inactive). Besides, the result in [8] was inactive.
With `CC(C)(C)C1=Nn2c(nnc2-c2ccccn2)SC1`, the cell count in [1] was determined as 537. The inhibition in assay [1] was -5.5% (inactive); in assay [2], -200% (inactive); in assay [4], -2.47% (inactive); in assay [9] it was -9.77% (inactive). In addition, the nuclei count in [2] is 165%. Also, the z-score in assay [3] (setting [10]) was 1.25; in assay [3] (setting [11]) it was 0.795; in assay [3] (setting [12]) it was -0.0968. For the same molecule, the fluorescence slope in [5] was -0.417 (inactive). Moreover, the NADPH fluorescence slope in [6] was -0.000136 (inactive). The slope in [7] is 0.00561 (inactive). Besides, the molecule was called inactive in assay [8].
Take `Cc1cccc(C)c1OCC(O)CNS(=O)(=O)c1ccccc1C(=O)N1CCOCC1` (stereo unspecified): the cell count in assay [1] was 458. Besides, the inhibition was 1.5% (inactive) in [1], -196% (inactive) in assay [2], 2.71% (inactive) in assay [4] and -5.56% (inactive) in assay [9]. In assay [2], this molecule came in with a nuclei count of 172%. Also, the z-score in [3] (setting [10]) is -0.426; in [3] (setting [11]), 0.519; in assay [3] (setting [12]), 1.28. Besides, the fluorescence slope in assay [5] was -0.387 (inactive). Further, the NADPH fluorescence slope in [6] is -1.1e-05 (inactive). Moreover, the slope in assay [7] was 0.00603 (inactive). For the same molecule, the molecule was classed as inactive in assay [8].
